Published values of several laboratories.
Compare with care: the assays were run in different laboratories.
Read-out: cell growth or viability

COc1cccc2c1C(=O)c1c(O)c3c(c(O)c1C2=O)C[C@@](O)(C(=O)CO)C[C@@H]3O[C@H]1C[C@H](N)[C@H](O)[C@H](C)O1 — IC50 (BT-474; MTT; 48 h): 0.8 µg/mL
Cc1ccc2[nH]c(=O)c3cc(C(=O)NCCCN(C)Cc4ccccc4)sc3c2c1 — IC50 (CFPAC-1; MTT; 24 h): 16.8 µM
CC(=NN=c1[nH]c(C)c(N=Nc2ccccc2)s1)c1c(O)c2ccccc2oc1=O — IC50 (human Skin fibroblast; MTT; 48 h): > 100 µM
COc1cccc2c1C(=O)c1c(O)c3c(c(O)c1C2=O)C[C@@](O)(C(=O)CO)C[C@@H]3O[C@H]1C[C@H](N)[C@H](O)[C@H](C)O1 — IC50 (MB002; 7 days): 0.0645 µM
CCn1c(-c2nnc(NC(=O)c3cc4c([nH]c5ccccc54)c(-c4ccc(OC)cc4)n3)s2)cc2ccccc21 — IC50 (BT-474; MTT; 72 h): 20.1 µM
Cc1nc(Nc2ncc(C(=O)Nc3c(C)cccc3Cl)s2)cc(N2CCN(CCO)CC2)n1 — IC50 (MB002; 7 days): 2.65 µM
CCn1c(-c2nnc(NC(=O)c3cc4c([nH]c5ccccc54)c(-c4cc(OC)c(OC)c(OC)c4)n3)s2)cc2ccccc21 — IC50 (BT-474; MTT; 72 h): 19.5 µM
CN(C)c1ccc2cc(C(=O)N[C@@H](CCCNC(=N)CCl)C(=O)NCc3ccccc3)ccc2c1 — IC50 (S-180; 48 h): 8.4 µM
CC1(C)CC[C@]2(C(=O)O)CC[C@]3(C)C(=CC[C@@H]4[C@@]5(C)CC[C@H](O)C(C)(C)[C@@H]5CC[C@]43C)[C@@H]2C1 — IC50 (human Skin fibroblast; MTT; 48 h): 63.6 µM
CON(C)C(=O)N1N=C(c2cc(F)ccc2F)S[C@@]1(CCCN)c1ccccc1 — IC50 (MB002; 7 days): 0.000967 µM
CC(C)C[C@H](NC(=O)[C@H](Cc1ccccc1)NC(=O)c1cnccn1)B(O)O — IC50 (SK-LU-1; ATP luminescence): 0.01 µM
COc1cc([C@@H]2c3cc4c(cc3[C@@H](O[C@@H]3O[C@@H]5CO[C@@H](C)O[C@H]5[C@H](O)[C@H]3O)[C@H]3COC(=O)[C@H]23)OCO4)cc(OC)c1O — IC50 (human Skin fibroblast; 48 h): 5 µM
CS(=O)(=O)c1ccc(C(=O)Nc2ccc(Cl)c(-c3ccccn3)c2)c(Cl)c1 — IC50 (HD-MB03; 7 days): > 10 µM
CC(C)c1cc(-c2n[nH]c(=O)n2-c2ccc3c(ccn3C)c2)c(O)cc1O — IC50 (B16-F10; imaging; 24 h): 0.321 µM
CCOC(=O)c1sc(=NN=C(C)c2c(O)c3ccccc3oc2=O)n(CC)c1C — IC50 (human Skin fibroblast; MTT; 48 h): > 100 µM
Cc1cc2c(F)c(Oc3ncnn4cc(OC[C@@H](C)O)c(C)c34)ccc2[nH]1 — IC50 (HD-MB03; 7 days): > 10 µM
CC(=NN=C1NC(=O)C(C)S1)c1c(O)c2ccccc2oc1=O (stereo not shown) — IC50 (human Skin fibroblast; MTT; 48 h): > 100 µM
C[C@]1(c2nc3c(C(N)=O)cccc3[nH]2)CCCN1 — IC50 (HD-MB03; 7 days): > 10 µM
COc1cccc2c1C(=O)c1c(O)c3c(c(O)c1C2=O)C[C@@](O)(C(=O)CO)C[C@@H]3O[C@H]1C[C@H](N)[C@H](O)[C@H](C)O1 — IC50 (human Skin fibroblast; MTT; 48 h): 0.16 µM
CC[C@]1(O)C[C@@H]2CN(CCc3c([nH]c4ccccc34)[C@@](C(=O)OC)(c3cc4c(cc3OC)N(C)[C@H]3[C@@](O)(C(=O)OC)[C@H](OC(C)=O)[C@]5(CC)C=CCN6CC[C@]43[C@@H]65)C2)C1 — IC50 (KB 3-1; MTT): 0.0526 µM
CC(=NN=c1[nH]c(C)c(N=Nc2ccc(C)cc2)s1)c1c(O)c2ccccc2oc1=O — IC50 (human Skin fibroblast; MTT; 48 h): > 100 µM
Oc1ccc(Nc2nc(-c3ccc(Cl)cc3)cs2)cc1 — IC50 (WM278; MTS; 48 h): 21.4 µM
CC(=NN=c1sc(N=Nc2ccc(C)cc2)c(C)n1C)c1c(O)c2ccccc2oc1=O — IC50 (human Skin fibroblast; MTT; 48 h): > 100 µM
O=C(Nc1ccccc1CO)c1c[nH]c2ccc(Cl)cc12 — IC50 (SK-N-BE; MTT): 17 µM
O=C(N/N=C/c1c(O)ccc2ccccc12)c1cc(-c2ccc3ccccc3c2)n[nH]1 — IC50 (WM278; MTS; 72 h): 6.1 µM
CCn1c(C)c(N=Nc2ccc(C)cc2)sc1=NN=C(C)c1c(O)c2ccccc2oc1=O — IC50 (human Skin fibroblast; MTT; 48 h): > 100 µM
CCn1c(-c2nnc(NC(=O)c3cc4c([nH]c5ccccc54)c(-c4ccc(C)cc4)n3)s2)cc2ccccc21 — IC50 (BT-474; MTT; 72 h): 19.5 µM
CCN1CCN(Cc2ccc(Nc3ncc(F)c(-c4cc(F)c5nc(C)n(C(C)C)c5c4)n3)nc2)CC1 — IC50 (MB002; 7 days): 0.0719 µM
CNc1ncc2cc(-c3ccc(-c4cccc(C)n4)cc3Cl)c(=O)n(C[C@H]3OC[C@H](N)CO3)c2n1 — IC50 (CFPAC-1; MTT; 24 h): 23.9 µM
O=C(Nc1cccc(CO)c1)c1c[nH]c2ccc(Cl)cc12 — IC50 (SK-N-BE; MTT): 19 µM
Cn1c(-c2nnc(NC(=O)c3cc4c([nH]c5ccccc54)c(-c4ccccc4)n3)s2)cc2ccccc21 — IC50 (BT-474; MTT; 72 h): 17.6 µM
CC(=NN=C1SC(C)C(=O)N1C)c1c(O)c2ccccc2oc1=O (stereo not shown) — IC50 (human Skin fibroblast; MTT; 48 h): > 100 µM
COc1cc(Nc2nccc(-c3cnn4nc(OC)ccc34)n2)cc(C(F)(F)F)c1 — IC50 (SW948; ATP luminescence): 3 µM
COc1ccc(-c2nc(C(=O)Nc3nnc(-c4cc5ccccc5n4C)s3)cc3c2[nH]c2ccccc23)cc1 — IC50 (BT-474; MTT; 72 h): 14.1 µM
CNC(=S)NN=C(C)c1c(O)c2ccccc2oc1=O — IC50 (human Skin fibroblast; MTT; 48 h): > 100 µM
COc1ccc(-c2nc(C(=O)Nc3nnc(-c4cc5ccccc5[nH]4)s3)cc3c2[nH]c2ccccc23)cc1 — IC50 (BT-474; MTT; 72 h): 4.09 µM
Nc1nc2[nH]cc(CCc3ccc(C(=O)N[C@@H](CCC(=O)O)C(=O)O)cc3)c2c(=O)[nH]1 — IC50 (MB002; 7 days): 0.0635 µM
